Active and inactive are the calls of the source. The calls are words filed in the database; no cut-off is given here.

The term ED50 denotes the dose that gives a 50% effect, or the effect in half of the subjects. The EC50 is the concentration at which the effect is half-maximal.

For assay [1], the species on record is Cavia porcellus. The assay is described as follows: In vitro functional activity on the isolated guinea pig gallbladder. Also noted: concentration or dose not given beside the values.
For assay [2], the system named is Rattus norvegicus. Description: Compound was tested in vivo for its anorectic potency in rats at dose of 0.5 umol/kg ip.
Assay [3] deals with Mus musculus. Description: Compound was tested in vivo Percent Maximal response activity in mouse gallbladder emptying assay at dose of 1 nmol/kg ip.
The species entered for assay [4] is Cavia porcellus. Description: Maximum contractile response at 30 uM, normalized to CCK-8 (1 uM). It is filed as functional.
The test system of assay [5] is Mus musculus. The assay is described as follows: Compound was tested in vivo for its activity in mouse gallbladder emptying assay at dose of 0.1 umol/kg ip. The assay is classed as functional.
Assay [6] has as its system Rattus norvegicus. Description: Compound was tested in vivo for its Percent Maximal anorectic potency in rats at dose of 0.5 umol/kg ip.
Assay [7] relates to Rattus norvegicus. Description: Compound was tested in vivo for its Percent Maximal anorectic potency in rats at dose of 10 umol/kg po; ia = Inactive.
The species named for assay [8] is Cavia porcellus. Description: In-vitro potency on the isolated guinea pig gallbladder. The assay is classed as functional.
The species entered for assay [9] is Cavia porcellus. Description: In vitro Functional activity on the isolated guinea pig gallbladder following incubation at 30 uM percent contraction normalized to that for CCK-8; inactive. The procedure, abridged:
(§1)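 Contraction is expressed as percent of the CCK-8 (1 μM) response. Non-contracting compounds were tested for antagonism against a CCK-8 curve (10⁻¹¹ to 10⁻⁶ M).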

The species named for assay [10] is Cavia porcellus. Description: In vitro Functional activity on the isolated guinea pig gallbladder following incubation at 1 micro M percent contraction normalized to that for CCK-8. The procedure, abridged:
as §1

The test system of assay [11] is Mus musculus. The assay is described as follows: Compound was tested in vivo for its activity in mouse gallbladder emptying assay at dose of 1 umol/kg po; ia = Inactive. The assay is classed as functional, organism-based.
The species named for assay [12] is Cavia porcellus. The assay is described as follows: In vitro potency on the isolated guinea pig gallbladder. The assay is classed as functional.
Assay [13] has as its system Rattus norvegicus. The assay is described as follows: Compound was tested in vivo for its Percent Maximal anorectic potency in rats at dose of 0.1 umol/kg ip. The assay is classed as functional.
Assay [14] deals with Mus musculus. The assay is described as follows: Compound was tested in vivo for Percent Maximal response in mouse gallbladder emptying assay at dose of 1 umol/kg po; ia = Inactive. The assay is classed as functional, organism-based.

In assay [1], `CC(C)N(C(=O)CN1C(=O)C(NC(=O)Nc2ccc(C(=O)O)cc2)C(=O)N(c2ccccc2)c2ccccc21)c1ccccc1` (stereo not drawn) returned an Activity of 14%.
For `CSCC[C@H](NC(=O)[C@H](Cc1ccc(OS(=O)(=O)O)cc1)NC(=O)[C@@H](N)CC(=O)O)C(=O)NCC(=O)N[C@@H](Cc1c[nH]c2ccccc12)C(=O)N[C@@H](CCSC)C(=O)N[C@@H](CC(=O)O)C(=O)N[C@@H](Cc1ccccc1)C(N)=O` [SINCALIDE], the ED50 amounted to 0.027 µmol/kg in assay [2] and 3e-05 µmol/kg in [5]. Also, the values for the Max in [3], in assay [4] and in assay [6] were 95%, 100% and 95%, respectively. Moreover, in assay [7], the Max entry is “inactive”. Moreover, the EC50 in [8] was 0.794 nM.
Regarding `CC(C)N(C(=O)CN1C(=O)C(NC(=O)N2CCNCC2)C(=O)N(c2ccccc2)c2ccccc21)c1ccccc1` (stereo not drawn), in [9], the outcome was inactive.
With `CC(C)N(C(=O)CN1C(=O)C(NC(=O)Nc2cccc(N(C)C)c2)C(=O)N(c2ccccc2)c2ccccc21)c1ccccc1` (stereo not drawn), the Activity in assay [10] is on record as 29%; in assay [1], 58%.
`Cc1ccccc1NC(=O)NC1C(=O)N(CC(=O)N(c2ccccc2)C(C)C)c2ccccc2N(c2ccccc2)C1=O` (stereo not drawn) came in with an Activity in [1] of 34%.
Regarding `CC(C)N(C(=O)CN1C(=O)C(NC(=O)Nc2cccc(NS(=O)(=O)C(F)(F)F)c2)C(=O)N(c2ccccc2)c2ccccc21)c1ccccc1` (stereo not drawn), the figures for the Activity in [10] and in assay [1] were 87% and 89%, respectively.
As for `CC(C)N(C(=O)CN1C(=O)C(NC(=O)Nc2cccc(C(N)=O)c2)C(=O)N(c2ccccc2)c2ccccc21)c1ccccc1` (stereo not drawn), in assay [1], the Activity is listed as 76%.
Compound `CC(C)N(C(=O)CN1C(=O)C(NC(=O)c2ccccc2)C(=O)N(c2ccccc2)c2ccccc21)c1ccccc1` (stereo not drawn) registered an Activity in assay [1] of 57%.
Same read-out and setting: under `CC(C)N(C(=O)CN1C(=O)C(NC(=O)c2ccncc2)C(=O)N(c2ccccc2)c2ccccc21)c1ccccc1` (stereo not drawn) stands 43%.
Still for that read-out and setting: under `CC(C)N(C(=O)CN1C(=O)C(NC(=O)Nc2cccc(OCC(=O)N3CCOCC3)c2)C(=O)N(c2ccccc2)c2ccccc21)c1ccccc1` (stereo not drawn) stands 78%.
Consider `CC(C)N(C(=O)CN1C(=O)C(NC(=O)Nc2cccc(CO)c2)C(=O)N(c2ccccc2)c2ccccc21)c1ccccc1` (stereo not drawn), for which the results for the Activity in assay [10] and in assay [1] were 85% and 90%, respectively.
For the compound `CC(C)N(C(=O)CN1C(=O)C(NC(=O)Nc2cccc(CC(=O)O)c2)C(=O)N(c2ccccc2)c2ccccc21)c1ccccc1` (stereo not drawn), in assay [1], the Activity is 89%.
Take `CC(C)N(C(=O)CN1C(=O)C(NC(=O)Nc2cccc(OCC(=O)O)c2)C(=O)N(c2ccccc2)c2ccccc21)c1ccccc1` (stereo not drawn): the Activity in [10] turned out to be 85%; in assay [1], 98%.
In assay [1], `CC(C)N(C(=O)CN1C(=O)C(NC(=O)Nc2cccc(S(C)(=O)=O)c2)C(=O)N(c2ccccc2)c2ccccc21)c1ccccc1` (stereo not drawn) registered an Activity of 53%.
As for `CC(C)N(C(=O)CN1C(=O)C(NC(=O)Nc2cccc(-c3nn[nH]n3)c2)C(=O)N(c2ccccc2)c2ccccc21)c1ccccc1` (stereo not drawn), the results for the Activity in assay [10] and in assay [1] were 64% and 79%, respectively.
In assay [1], `CC(C)N(C(=O)CN1C(=O)C(NC(=O)Nc2cccc(Cl)c2)C(=O)N(c2ccccc2)c2ccccc21)c1ccccc1` (stereo not drawn) displayed an Activity of 7%.
Still for that read-out and setting: the result for `COc1ccc(NC(=O)NC2C(=O)N(CC(=O)N(c3ccccc3)C(C)C)c3ccccc3N(c3ccccc3)C2=O)cc1` (stereo not drawn) reads 38%; that for `CC(C)N(C(=O)CN1C(=O)C(NC(=O)c2ccccc2C(=O)O)C(=O)N(c2ccccc2)c2ccccc21)c1ccccc1` (stereo not drawn), 58%.
On the same count and under the same terms, under `CC(C)N(C(=O)CN1C(=O)C(NC(=O)c2cc3ccccc3o2)C(=O)N(c2ccccc2)c2ccccc21)c1ccccc1` (stereo not drawn) stands 35%.
The same measure, in the same setting: under `CC(C)N(C(=O)CN1C(=O)C(NC(=O)Nc2cccc(OCCN(C)C)c2)C(=O)N(c2ccccc2)c2ccccc21)c1ccccc1` (stereo not drawn) stands 2%; under `CC(C)NC(=O)NC1C(=O)N(CC(=O)N(c2ccccc2)C(C)C)c2ccccc2N(c2ccccc2)C1=O` (stereo not drawn), 22%.
For `CC(C)N(C(=O)CN1C(=O)C(NC(=O)Nc2cccc(N)c2)C(=O)N(c2ccccc2)c2ccccc21)c1ccccc1` (stereo not drawn), the Activity in [10] came out at 50%; in assay [1], 76%.
On to `CC(C)N(C(=O)CN1C(=O)C(NC(=O)NCc2ccccc2)C(=O)N(c2ccccc2)c2ccccc21)c1ccccc1` (stereo not drawn), for which the Activity in assay [1] is recorded as 1%.
Same read-out and setting: the result for `CC(C)N(C(=O)CN1C(=O)C(NC(=O)Cc2ccccc2)C(=O)N(c2ccccc2)c2ccccc21)c1ccccc1` (stereo not drawn) reads 28%.
For `CC(C)N(C(=O)CN1C(=O)C(NC(N)=O)C(=O)N(c2ccccc2)c2ccccc21)c1ccccc1` (stereo not drawn), the result in assay [9] was inactive.
For `CC(C)N(C(=O)CN1C(=O)C(NC(=O)Nc2cccc(OCC(=O)N(C)C)c2)C(=O)N(c2ccccc2)c2ccccc21)c1ccccc1` (stereo not drawn), the Activity in assay [1] is given as 77%.
On the same count and under the same terms, under `COc1cccc(NC(=O)NC2C(=O)N(CC(=O)N(c3ccccc3)C(C)C)c3ccccc3N(c3ccccc3)C2=O)c1` (stereo not drawn) stands 78%.
The same measure, in the same setting: the result for `CC(C)N(C(=O)CN1C(=O)C(NC(=O)Nc2ccccc2O)C(=O)N(c2ccccc2)c2ccccc21)c1ccccc1` (stereo not drawn) reads 16%; that for `Cc1cccc(NC(=O)NC2C(=O)N(CC(=O)N(c3ccccc3)C(C)C)c3ccccc3N(c3ccccc3)C2=O)c1` (stereo not drawn), 5%.
Same read-out and setting: the result for `CC(C)N(C(=O)CN1C(=O)C(NC(=O)Nc2cccc(OCC(N)=O)c2)C(=O)N(c2ccccc2)c2ccccc21)c1ccccc1` (stereo not drawn) reads 95%; that for `CC(C)N(C(=O)CN1C(=O)C(NC(=O)c2cccnc2)C(=O)N(c2ccccc2)c2ccccc21)c1ccccc1` (stereo not drawn), 43%.
Compound `CC(C)N(C(=O)CN1C(=O)C(NC(=O)c2c[nH]c3ccccc23)C(=O)N(c2ccccc2)c2ccccc21)c1ccccc1` (stereo not drawn) showed an Activity in [1] of 5%.
Same read-out and setting: the result for `CC(C)N(C(=O)CN1C(=O)C(NC(=O)c2cccc(C(=O)O)c2)C(=O)N(c2ccccc2)c2ccccc21)c1ccccc1` (stereo not drawn) reads 56%.
With `CC(C)N(C(=O)CN1C(=O)C(NC(=O)Nc2cccc(O)c2)C(=O)N(c2ccccc2)c2ccccc21)c1ccccc1` (stereo not drawn), the values for the Activity in assay [10] and in assay [1] were 82% and 89%, respectively.
The compound `Cc1ccc(NC(=O)NC2C(=O)N(CC(=O)N(c3ccccc3)C(C)C)c3ccccc3N(c3ccccc3)C2=O)cc1` (stereo not drawn) yielded an Activity in assay [1] of 20%.
`CSc1cccc(NC(=O)NC2C(=O)N(CC(=O)N(c3ccccc3)C(C)C)c3ccccc3N(c3ccccc3)C2=O)c1` (stereo not drawn) came in with an Activity in assay [1] of 58%.
In the case of `CC(C)N(C(=O)CN1C(=O)C(NC(=O)Nc2ccccc2)C(=O)N(c2ccccc2)c2ccccc21)c1ccccc1` (stereo not drawn), the ED50 in [2] stood at 0.95 µmol/kg. The ED50 entry in [11] was “inactive”. For the same compound, the EC50 in [12] is 1260 nM. Besides, the results for the Max in assay [3], in assay [4] and in assay [13] were 78%, 86% and 96%, respectively. The Max entry in assay [7] and in assay [14] was “inactive” throughout. Further, in assay [1], the Activity is given as 86%.

The record behind these values is ChEMBL document CHEMBL1129463, “Discovery of 1,5-benzodiazepines with peripheral cholecystokinin (CCK-A) receptor agonist activity (II): Optimization of the C3 amino substituent” (J Med Chem, 1996).
